Assay type in all cases: functional
Test [1] relates to Candida albicans. Put plainly: Antifungal activity against Candida albicans ATCC 24433 after 48 hrs by broth microdilution method. In short, it runs like this: (§1)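 Broth microdilution run per CLSI M27-A2 in RPMI 1640 buffered to pH 7.0 with MOPS. Fluconazole and amphotericin B served as reference drugs. Endpoints were read after 48 h, visually or by spectrophotometer where needed. MIC was taken as the concentration giving 50% inhibition relative to the positive control.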
For orientation: Broth dilution looks for growth in wells or tubes with falling amounts of substance.

Test [2] has as its system Aspergillus niger. Put plainly: Antifungal activity against Aspergillus niger ATCC 16404 after 48 hrs by broth microdilution method.
Test [3] deals with Fusarium proliferatum. Put plainly: Antifungal activity against Fusarium proliferatum ATCC 10052 after 48 hrs by broth microdilution method.
Test [4] has as its system Candida albicans. In words: Antifungal activity against Candida albicans ATCC 2091 after 48 hrs by broth microdilution method. The settings on record: ATCC 2091, 48 h. In outline: as §1
Test [5] relates to Candida albicans. Put plainly: Antifungal activity against Candida albicans ATCC 90028 after 48 hrs by broth microdilution method. The settings on record: ATCC 90028, 48 h. In short, it runs like this: as §1
The subject of test [6] is Nakaseomyces glabratus. In words: Antifungal activity against Candida glabrata ATCC 90030 after 48 hrs by broth microdilution method. The settings on record: ATCC 90030, 48 h. In short, it runs like this: as §1
Test [7] deals with Pichia kudriavzevii. In words: Antifungal activity against Candida krusei ATCC 6258 after 48 hrs by broth microdilution method. The settings on record: ATCC 6258, 48 h. In outline: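 Broth microdilution MIC per CLSI M27-A2 in RPMI 1640 buffered to pH 7.0 with MOPS. End points were read at 48 h, visually or by spectrophotometer where needed. For fluconazole and the synthetic compounds, MIC was the concentration giving 50% inhibition relative to the positive control. Fluconazole and amphotericin B served as positive controls.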

Test [8] relates to Candida tropicalis. In words: Antifungal activity against Candida tropicalis ATCC 750 after 48 hrs by broth microdilution method. The settings on record: ATCC 750, 48 h. In outline: as §1
The subject of test [9] is Candida albicans. In words: Antifungal activity against Candida albicans ATCC 10231 after 48 hrs by broth microdilution method. The settings on record: ATCC 10231, 48 h. In outline: as §1

The structures appear in SMILES notation. Converted amounts (≈) assume the structure as drawn. The source made the active and inactive calls. No cut-off for these calls is given here. A value given as a limit tells only on which side of the number the result lay.

Broadly, the MIC is the least concentration at which growth counts as inhibited.

In test [1] (ATCC 24433, 48 h), `O=C1COc2ccc(Cl)cc2N1CC(O)(Cn1cncn1)c1ccc(Br)cc1` (stereo not drawn) displayed an MIC of 4 µg/mL (≈ 8.63 µM). Moreover, the MIC result in [2] and in test [3] was “inactive” each time.

`O=C1CSc2cc(Cl)ccc2N1CC(O)(Cn1cncn1)c1ccc(F)cc1` (stereo not drawn) showed an MIC in test [1] (ATCC 24433, 48 h) of 2 µg/mL (≈ 4.77 µM). The MIC entry in test [2] and in test [3] was “inactive” each time.

As to `O=C1COc2ccccc2N1CC(O)(Cn1cncn1)c1ccc(F)cc1F` (stereo not drawn), the minimal inhibitory concentration (MIC) came out at 0.5 µg/mL (≈ 1.29 µM) in [1] (ATCC 24433, 48 h); 0.25 µg/mL (≈ 0.647 µM) in test [4]; 0.12 µg/mL (≈ 0.311 µM) in test [5]; 0.25 µg/mL (≈ 0.647 µM) in test [6]; 16 µg/mL (≈ 41.4 µM) in test [7]; 2 µg/mL (≈ 5.18 µM) in [8]. The minimal inhibitory concentration (MIC) in [9] was determined as 0.5 µg/mL (≈ 1.29 µM). In addition, the MIC result in [2] and in test [3] was “inactive” each time.

For the compound `OC(Cn1cncn1)(Cn1cncn1)c1ccc(F)cc1F` [FLUCONAZOLE], the MIC in test [1] (ATCC 24433, 48 h) was 0.25 µg/mL (≈ 0.816 µM); in test [2] (ATCC 16404, 48 h) it was 128 µg/mL (≈ 418 µM); in [4], 0.5 µg/mL (≈ 1.63 µM); in [5], 0.5 µg/mL (≈ 1.63 µM); in [6], 4 µg/mL (≈ 13.1 µM); in test [7], 64 µg/mL (≈ 209 µM). Also, the MIC in [8] was 2 µg/mL (≈ 6.53 µM); in test [3] (ATCC 10052, 48 h), over 128 µg/mL; in test [9], 1 µg/mL (≈ 3.27 µM).

Take `O=C1CSc2ccccc2N1CC(O)(Cn1cncn1)c1ccc(F)cc1F` (stereo not drawn): the minimal inhibitory concentration (MIC) amounted to 0.03 µg/mL (≈ 0.0745 µM) in [1] (ATCC 24433, 48 h); 0.12 µg/mL (≈ 0.298 µM) in test [4]; 0.03 µg/mL (≈ 0.0745 µM) in test [5]; 0.06 µg/mL (≈ 0.149 µM) in test [6]; 4 µg/mL (≈ 9.94 µM) in test [7]; 0.5 µg/mL (≈ 1.24 µM) in [8]. 0.12 µg/mL (≈ 0.298 µM) was the least that counted as inhibitory in [9] (MIC). Further, the MIC entry in test [2] and in test [3] was “inactive” each time.

`CC(=O)c1ccc2c(c1)N(CC(O)(Cn1cncn1)c1ccc(F)cc1F)C(=O)CO2` (stereo not drawn): the MIC result in [1], in [2] and in test [3] was “inactive” throughout.

For `O=C1CSc2cc(Br)ccc2N1CC(O)(Cn1cncn1)c1ccc(F)cc1F` (stereo not drawn), inhibition of growth in test [1] (ATCC 24433, 48 h) (MIC) required 1 µg/mL (≈ 2.08 µM). Also, the MIC result in test [2] and in [3] was “inactive” in each case.

With `C[C@@H]1[C@H](O)[C@@H](C)/C=C/C=C/C=C/C=C/C=C/C=C/C=C/[C@H](O[C@@H]2O[C@H](C)[C@@H](O)[C@H](N)[C@@H]2O)C[C@@H]2O[C@](O)(C[C@@H](O)C[C@@H](O)[C@H](O)CC[C@@H](O)C[C@@H](O)CC(=O)O[C@H]1C)C[C@H](O)[C@H]2C(=O)O` [AMPHOTERICIN B], the minimum inhibitory concentration (MIC) in test [1] (ATCC 24433, 48 h) was 0.25 µg/mL (≈ 0.271 µM); in test [2] (ATCC 16404, 48 h) it was 1 µg/mL (≈ 1.08 µM); in test [4], 0.5 µg/mL (≈ 0.541 µM); in test [5], 0.5 µg/mL (≈ 0.541 µM); in test [6], 0.25 µg/mL (≈ 0.271 µM); in [7] it was 0.5 µg/mL (≈ 0.541 µM). The minimum inhibitory concentration (MIC) turned out to be 0.5 µg/mL (≈ 0.541 µM) in test [8]; 2 µg/mL (≈ 2.16 µM) in [3] (ATCC 10052, 48 h); 0.5 µg/mL (≈ 0.541 µM) in [9].

For the compound `O=C1COc2ccc(Cl)cc2N1CC(O)(Cn1cncn1)c1ccc(F)cc1` (stereo not drawn), in test [1] (ATCC 24433, 48 h), the minimal inhibitory concentration (MIC) came to 16 µg/mL (≈ 39.7 µM). Besides, the MIC result in test [2] and in [3] was “inactive” in each case.

`COc1ccc2c(c1)SCC(=O)N2CC(O)(Cn1cncn1)c1ccc(F)cc1F` (stereo not drawn) showed an MIC in test [1] (ATCC 24433, 48 h) of 4 µg/mL (≈ 9.25 µM). Also, the MIC entry in test [2] and in [3] was “inactive” in each case.

In turn, `COc1ccc2c(c1)SCC(=O)N2CC(O)(Cn1cncn1)c1ccc(F)cc1` (stereo not drawn) showed an MIC in [1] (ATCC 24433, 48 h) of 8 µg/mL (≈ 19.3 µM). Further, the MIC result in test [2] and in [3] was “inactive” in each case.

On to `CC(=O)c1ccc2c(c1)N(CC(O)(Cn1cncn1)c1ccc(Br)cc1)C(=O)CO2` (stereo not drawn), for which it took 32 µg/mL (≈ 67.9 µM) to inhibit growth in test [1] (ATCC 24433, 48 h) (MIC). For the same compound, the MIC result in [2] and in [3] was “inactive” each time.

On to `O=C1COc2ccc(Br)cc2N1CC(O)(Cn1cncn1)c1ccc(F)cc1F` (stereo not drawn), for which the minimal inhibitory concentration (MIC) in test [1] (ATCC 24433, 48 h) was 16 µg/mL (≈ 34.4 µM). For the same compound, the MIC entry in test [2] and in [3] was “inactive” each time.

As to `Cc1ccc2c(c1)SCC(=O)N2CC(O)(Cn1cncn1)c1ccc(F)cc1F` (stereo not drawn), 2 µg/mL (≈ 4.8 µM) was the least that counted as inhibitory in test [1] (ATCC 24433, 48 h) (MIC). Moreover, the MIC result in test [2] and in test [3] was “inactive” each time.

In test [1] (ATCC 24433, 48 h), `O=C1COc2ccc(Cl)cc2N1CC(O)(Cn1cncn1)c1ccc(F)cc1F` (stereo not drawn) showed a minimal inhibitory concentration (MIC) of 8 µg/mL (≈ 19 µM). The MIC entry in [2] and in test [3] was “inactive” in each case.

On to `COc1ccc2c(c1)SCC(=O)N2CC(O)(Cn1cncn1)c1ccc(Br)cc1` (stereo not drawn), for which, in [1] (ATCC 24433, 48 h), the minimum inhibitory concentration (MIC) worked out at 2 µg/mL (≈ 4.21 µM). In addition, the MIC result in test [2] and in test [3] was “inactive” throughout.

Consider `O=C1COc2ccc([N+](=O)[O-])cc2N1CC(O)(Cn1cncn1)c1ccc(F)cc1F` (stereo not drawn), for which the MIC in test [1] (ATCC 24433, 48 h) is 32 µg/mL (≈ 74.2 µM). Moreover, the MIC entry in [2] and in [3] was “inactive” in each case.

Take `O=C1CSc2cc(Cl)ccc2N1CC(O)(Cn1cncn1)c1ccc(F)cc1F` (stereo not drawn): the MIC in [1] (ATCC 24433, 48 h) is 1 µg/mL (≈ 2.29 µM). In addition, the MIC entry in test [2] and in [3] was “inactive” in each case.

Source of the values: ChEMBL document CHEMBL1153199, “Fluconazole analogues containing 2H-1,4-benzothiazin-3(4H)-one or 2H-1,4-benzoxazin-3(4H)-one moieties, a novel class of anti-Candida agents” (2010).
